Measured values: ChEMBL document CHEMBL3286311, “Novel and high affinity fluorescent ligands for the serotonin transporter based on (s)-citalopram” (ACS Med Chem Lett, 2014)
Calls of active or inactive are those of the source. The rule behind the calls is not given here.

What was measured:
[1] = biological target: T1, Sodium-dependent serotonin transporter (Homo sapiens, UniProt P31645); test: Inhibition of 5-hydroxy[3H]tryptamine uptake at human SERT expressed in African green monkey COS7 cells incubated for 10 mins prior to radioligand addition measured after 5 mins by scintillation counting analysis; type: cell-based, COS-7
Target sequence in this assay (P31645 whole entry): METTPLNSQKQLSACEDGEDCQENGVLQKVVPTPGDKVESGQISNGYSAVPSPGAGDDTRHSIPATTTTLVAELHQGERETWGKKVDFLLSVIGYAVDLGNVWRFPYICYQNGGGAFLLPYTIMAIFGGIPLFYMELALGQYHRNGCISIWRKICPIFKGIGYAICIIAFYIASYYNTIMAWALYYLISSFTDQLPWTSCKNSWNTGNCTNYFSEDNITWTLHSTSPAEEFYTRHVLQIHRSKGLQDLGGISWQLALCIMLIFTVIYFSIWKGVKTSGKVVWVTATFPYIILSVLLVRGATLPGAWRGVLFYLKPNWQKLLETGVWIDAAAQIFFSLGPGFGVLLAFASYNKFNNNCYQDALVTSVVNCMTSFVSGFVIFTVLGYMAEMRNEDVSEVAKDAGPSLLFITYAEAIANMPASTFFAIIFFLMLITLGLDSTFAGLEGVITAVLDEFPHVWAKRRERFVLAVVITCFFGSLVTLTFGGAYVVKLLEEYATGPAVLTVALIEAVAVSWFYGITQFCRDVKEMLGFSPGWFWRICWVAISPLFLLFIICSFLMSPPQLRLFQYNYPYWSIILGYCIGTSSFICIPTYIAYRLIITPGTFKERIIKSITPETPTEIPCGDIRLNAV

[2] = biological target: T2, Sodium-dependent dopamine transporter (Homo sapiens, UniProt Q01959); test: Inhibition of 2,5,6-[3H]-dopamine uptake at human DAT expressed in African green monkey COS7 cells at 10 uM incubated for 10 mins prior to radioligand addition measured after 5 mins by scintillation counting analysis; type: cell-based; settings: COS-7
T2 sequence (Q01959 whole entry): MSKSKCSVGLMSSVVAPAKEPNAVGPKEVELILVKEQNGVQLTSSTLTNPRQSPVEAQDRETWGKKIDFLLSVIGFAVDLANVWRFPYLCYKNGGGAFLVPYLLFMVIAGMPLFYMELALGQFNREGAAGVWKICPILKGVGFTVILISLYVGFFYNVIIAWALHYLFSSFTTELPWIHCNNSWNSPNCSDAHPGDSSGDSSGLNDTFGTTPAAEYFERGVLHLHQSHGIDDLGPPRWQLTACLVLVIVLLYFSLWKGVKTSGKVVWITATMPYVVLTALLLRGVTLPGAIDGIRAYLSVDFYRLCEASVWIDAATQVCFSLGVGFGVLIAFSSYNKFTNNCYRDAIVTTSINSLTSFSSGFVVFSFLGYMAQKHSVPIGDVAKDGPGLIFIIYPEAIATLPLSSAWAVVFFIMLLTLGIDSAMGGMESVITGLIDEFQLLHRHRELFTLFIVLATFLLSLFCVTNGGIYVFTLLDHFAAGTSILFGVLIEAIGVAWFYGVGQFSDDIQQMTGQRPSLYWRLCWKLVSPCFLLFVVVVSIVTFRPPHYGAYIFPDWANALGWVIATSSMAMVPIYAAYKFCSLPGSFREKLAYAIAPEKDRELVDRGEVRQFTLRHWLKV

[3] = biological target: T3, Sodium-dependent noradrenaline transporter (Homo sapiens, UniProt P23975); test: Inhibition of 2,5,6-[3H]-dopamine uptake at human NET expressed in African green monkey COS7 cells at 10 uM incubated for 10 mins prior to radioligand addition measured after 5 mins by scintillation counting analysis; type: cell-based; settings: COS-7
T3 sequence (P23975 whole entry): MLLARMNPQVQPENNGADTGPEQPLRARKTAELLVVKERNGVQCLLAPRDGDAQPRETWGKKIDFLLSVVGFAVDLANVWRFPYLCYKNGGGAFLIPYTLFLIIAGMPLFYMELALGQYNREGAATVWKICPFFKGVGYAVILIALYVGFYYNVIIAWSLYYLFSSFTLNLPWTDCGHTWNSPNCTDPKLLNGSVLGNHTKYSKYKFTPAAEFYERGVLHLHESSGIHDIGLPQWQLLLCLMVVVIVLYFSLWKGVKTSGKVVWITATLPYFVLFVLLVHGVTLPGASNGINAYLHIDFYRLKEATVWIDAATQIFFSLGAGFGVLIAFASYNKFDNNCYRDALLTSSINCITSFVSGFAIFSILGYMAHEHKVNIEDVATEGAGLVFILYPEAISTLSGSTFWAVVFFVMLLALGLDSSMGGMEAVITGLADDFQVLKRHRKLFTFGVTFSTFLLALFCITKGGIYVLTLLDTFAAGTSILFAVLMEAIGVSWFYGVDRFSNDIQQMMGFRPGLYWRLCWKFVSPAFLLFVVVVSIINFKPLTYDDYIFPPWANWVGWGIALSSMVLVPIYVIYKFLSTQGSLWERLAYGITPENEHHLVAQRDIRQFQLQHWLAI

[4] = biological target: T1, Sodium-dependent serotonin transporter; test: Displacement of [3H]-S-citalopram from human SERT expressed in African green monkey COS7 cells incubated for 10 mins prior to [3H]-S-citalopram addition measured after 2 hrs by scintillation counting analysis; type: cell-based, COS-7
In short: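 Competition binding at hSERT in transiently transfected COS7 cells with [3H]-S-citalopram (2 nM) as radioligand. IC50 came from nonlinear regression and was converted to Ki using a Kd for [3H]-S-citalopram determined in parallel. SE interval is from pKi ± SE. Values are means of three to four experiments, each in triplicate.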
Target sequence in this assay (P31645 whole entry): as the sequence (P31645 whole entry) above

[5] = biological target: T1, Sodium-dependent serotonin transporter; test: Binding affinity to N-terminal EGFP-tagged SERT (unknown origin) expressed in HEK293 cells at 20 nM after 10 mins by confocal laser scanning microscopy; type: cell-based
In short: (§1)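 Live confocal imaging of HEK293 cells transiently expressing SERT with an N-terminal EGFP tag. Cells were incubated at room temperature with 20 nM ligand and imaged at 0, 1, 5, 10 or 20 min. Rhodamine signal was compared with the EGFP signal and merged with a transmission image. Paroxetine (100 μM) was coincubated as the specificity control. Three identical experiments were run.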
Target sequence in this assay (P31645 whole entry, looked up): as the sequence (P31645 whole entry) above

[6] = biological target: T1, Sodium-dependent serotonin transporter; test: Binding affinity to N-terminal EGFP-tagged SERT (unknown origin) expressed in HEK293 cells at 20 nM after 10 mins by confocal laser scanning microscopy in presence of SERT inhibitor paroxetine; type: cell-based; in short: as §1
Target sequence in this assay (P31645 whole entry, looked up): as the sequence (P31645 whole entry) above

[7] = biological target: T1, Sodium-dependent serotonin transporter; test: Binding affinity to N-terminal EGFP-tagged SERT (unknown origin) expressed in HEK293 cells at 20 nM by confocal laser scanning microscopy; type: cell-based; settings: TDE = time-dependent effect; in short: as §1
Target sequence in this assay (P31645 whole entry, looked up): as the sequence (P31645 whole entry) above

[8] = biological target: T1, Sodium-dependent serotonin transporter; test: Selectivity ratio of ZP455 Ki to compound Ki for human SERT
Target sequence in this assay (P31645 whole entry, looked up): as the sequence (P31645 whole entry) above

[9] = biological target: T2, Sodium-dependent dopamine transporter; test: Inhibition of 2,5,6-[3H]-dopamine uptake at human DAT expressed in African green monkey COS7 cells incubated for 10 mins prior to radioligand addition measured after 5 mins by scintillation counting analysis; type: cell-based, COS-7
In short: (§2)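 Uptake inhibition in transiently transfected COS7 cells, with 2,5,6-[3H]dopamine as substrate for both DAT and NET. IC50 came from nonlinear regression. Ki was calculated using the dopamine KM, which was determined in parallel. Values are means of three to four repeats, each in triplicate, with SE interval from pKI ± SE.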

[10] = biological target: T3, Sodium-dependent noradrenaline transporter; test: Inhibition of 2,5,6-[3H]-dopamine uptake at human NET expressed in African green monkey COS7 cells incubated for 10 mins prior to radioligand addition measured after 5 mins by scintillation counting analysis; type: cell-based, COS-7; in short: as §2

Row | Ki [1] | inhibition [2] | inhibition [3] | Ki [4] | Activity [5] | Activity [6] | Activity [7] | Ratio Ki [8] | Compound | Ki [9] | Ki [10]
1 | 37 nM | inactive | inactive | 11 nM |  |  |  |  | CCN(CC)c1ccc2c(-c3ccc(S(=O)(=O)NCCCCCC(=O)NCCCc4ccc5c(c4)CO[C@@]5(CCCN(C)C)c4ccc(F)cc4)cc3S(=O)(=O)[O-])c3ccc(=[N+](CC)CC)cc-3oc2c1 |  | 
2 | 250 nM | inactive | inactive | 180 nM |  |  |  |  | CCN(CC)c1ccc2c(-c3ccc(S(=O)(=O)NCCCCCC(=O)NCCCCCN(C)CCC[C@@]4(c5ccc(F)cc5)OCc5cc(C#N)ccc54)cc3S(=O)(=O)[O-])c3ccc(=[N+](CC)CC)cc-3oc2c1 |  | 
3 | 140 nM | inactive | inactive | 11 nM |  |  |  |  | CCN(CC)c1ccc2c(-c3ccc(S(=O)(=O)NCCCCCC(=O)NCCCN(C)CCC[C@@]4(c5ccc(F)cc5)OCc5cc(C#N)ccc54)cc3S(=O)(=O)[O-])c3ccc(=[N+](CC)CC)cc-3oc2c1 |  | 
4 | 34 nM | inactive | inactive | 3 nM | Active | inactive | tde | 75 | CCN(CC)c1ccc2c(-c3ccc(S(=O)(=O)NCCCCCC(=O)NCc4ccc5c(c4)CO[C@@]5(CCCN(C)C)c4ccc(F)cc4)cc3S(=O)(=O)[O-])c3ccc(=[N+](CC)CC)cc-3oc2c1 |  | 
5 |  | inactive | inactive |  |  |  |  |  | CN(C)CCC[C@@]1(c2ccc(F)cc2)OCc2cc(C#N)ccc21 |  | 

Row | Compound | Ki [1] | inhibition [2] | inhibition [3] | Ki [4] | Activity [5] | Activity [6] | Activity [7] | Ratio Ki [8] | Ki [9] | Ki [10]
6 | CCN(CC)c1ccc2c(-c3ccc(S(=O)(=O)NCCCCCC(=O)NCCN4C5CCC4[C@@H](C(=O)OC)[C@@H](c4ccc(Cl)c(Cl)c4)C5)cc3S(=O)(=O)[O-])c3ccc(=[N+](CC)CC)cc-3oc2c1 (stereo not given in full) | 94 nM |  |  |  |  |  |  |  | 20 nM | 91 nM
